Out of some 51,000 compounds screened, about 150 (0.29%) were called active. The entries come from a sample that favours actives as a whole. Unmarked numbers belong to inactive results.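 How the source made its calls: active means both repeat wells score below -2 in polarization z-score versus plate sample wells, excluding overly bright wells; inactive means the rest.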

For the assay, the system named is LANA (ORF73) N-terminal peptide binding to nucleosomes, Human herpesvirus 8. Nature of the assay: LANA N-terminal peptide–nucleosome interaction blockers – biochemical, fluorescence polarization, FITC-LANA1-23, chicken nucleosomes, primary screen (AID 720717). The settings on record: FITC-LANA1-23 / chicken nucleosome fluorescence polarization; stronger effect = lower value. Put shortly:
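Assay system: FITC-LANA peptide and chicken nucleosomes; input: 240 nM purified chicken nucleosomes (480 nM peptide binding sites), final; also added: 50 nM FITC-LANA1-23 probe; medium: TEN-BT buffer, pH 7.5; doses: pin-transferred compound, 100 nL; times: 10–45 min, room temperature; technique: fluorescence polarization; replication: duplicates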
A general note: In fluorescence polarisation assays a small probe gives low polarisation when free and higher when bound to something large.
`CN1CCc2c(c(S)[nH]c(=S)c2C#N)C1`: the z-score is -3.73 (active). On to `Cc1cccc(NC(=O)OC2CN3CCC2CC3)c1` (stereo not given), for which the z-score is -0.799. As for `CC1(C)CC(Nc2nc(Cl)c(C#N)c(Cl)c2Cl)CC(C)(C)N1`, the z-score is -1.52. For `O=C(c1ccccc1)c1cc(Cl)ccc1NC(=O)C(F)(F)F` the value was -0.891; for `CCOC(=O)c1sc2nc3c(cc2c1N)CN(C)CC3`, 0.365.

The values above are taken from PubChem BioAssay AID720717 (ICCB-Longwood Screening Facility, Harvard Medical School, 2013).
